Test results reported in ChEMBL document CHEMBL3585321, “Synthesis and antimicrobial activity of chloramphenicol-polyamine conjugates” (Bioorg Med Chem, 2015).
pIC50, pKi: −log10 of the molar value. Calls of active or inactive are those of the source. No cut-off for these calls is given here.

How the values were obtained:
[1] = test system: Staphylococcus aureus; assay: Antibacterial activity against wild type Staphylococcus aureus assessed as inhibition of bacterial growth at antibacterial IC50 level in presence of 10 times IC50 levels of putrescine; assay type: functional, organism-based
Method in brief: (§1)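 Cells started at A560 0.020 in M9 medium with drug at its own growth IC50, alone or with putrescine, spermidine or spermine at 10×IC50. Cultures run until the drug-free control reached A560 0.800. Growth given as percent of control optical density. At least three experiments, two replicates each, mean±SD, p<0.05.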

[2] = test system: Staphylococcus aureus; assay: Antibacterial activity against wild type Staphylococcus aureus assessed as inhibition of bacterial growth at antibacterial IC50 level in presence of 10 times IC50 levels of spermine; assay type: functional, organism-based; method in brief: as §1
[3] = test system: Escherichia coli; assay: Reduction in spermidine content in Escherichia coli K-12 at 35.5 uM after 3 hrs by UV and mass spectrometry; assay type: functional; settings: K-12, 3 h
[4] = test system: Escherichia coli; assay: Antibacterial activity against Escherichia coli BL21(DE3) expressing delta-tolC gene assessed as inhibition of bacterial growth; assay type: functional, organism-based
Method in brief: (§2)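 IC50 from bacterial cultures grown in LB medium without drug or with drug across a range of concentrations, reported in μM. Three independent experiments, each with two replicates, given as mean±SD.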

[5] = test system: Escherichia coli; assay: Reduction in protein content in Escherichia coli K-12 at 35.5 uM (reference value: 57 +/- 6.35 mg/g w.w); assay type: functional
[6] = test system: Escherichia coli; assay: Antibacterial activity against wild type Escherichia coli K-12 assessed as inhibition of bacterial growth; assay type: functional, organism-based
[7] = Inhibition of Escherichia coli K-12 70S ribosome poly(U)-programmed ribosome (complex C) bearing tRNAPhe at E-site and Ac[3H]Phe-tRNA at P-site assessed as reduction in peptide bond formation using puromycin(S) substrate
[8] = test system: Escherichia coli; assay: Activity of Escherichia coli chloramphenicol acetyltransferase assessed as coenzyme A formation using acetyl coenzyme A at 0.154 mM
[9] = test system: Escherichia coli; assay: Antibacterial activity against wild type Escherichia coli K-12 assessed as inhibition of bacterial growth at antibacterial IC50 level in presence of 10 times IC50 levels of spermidine; assay type: functional, organism-based; method in brief: as §1
[10] = test system: Escherichia coli; assay: Reduction in spermidine content in Escherichia coli K-12 at 35.5 uM by UV and mass spectrometry (reference value: 1.63 +/- 0.5 umol/g w.w); assay type: functional
[11] = test system: Escherichia coli; assay: Antibacterial activity against Escherichia coli Rosetta(DE3) containing rare tRNA genes and chloramphenicol resistant gene in pLysS plasmid assessed as inhibition of bacterial growth; assay type: functional, organism-based; method in brief: as §2
[12] = test system: Escherichia coli; assay: Antibacterial activity against Escherichia coli lacking chromosomal rrn alleles and containing pKK35 plasmids possessing 23S rRNA A2058G mutant assessed as inhibition of bacterial growth; assay type: functional, organism-based
[13] = test system: Escherichia coli; assay: Antibacterial activity against Escherichia coli lacking chromosomal rrn alleles and containing pKK35 plasmids possessing 23S rRNA A2503C mutant assessed as inhibition of bacterial growth; assay type: functional, organism-based
[14] = test system: Escherichia coli; assay: Ratio of Vmax to Km for Escherichia coli chloramphenicol acetyltransferase assessed as coenzyme A formation using acetyl coenzyme A at 0.154 mM
[15] = test system: Staphylococcus aureus; assay: Antibacterial activity against wild type Staphylococcus aureus assessed as inhibition of bacterial growth; assay type: functional, organism-based
[16] = test system: Staphylococcus aureus; assay: Antibacterial activity against methicillin-resistant Staphylococcus aureus GRE2372 assessed as inhibition of bacterial growth; assay type: functional, organism-based
[17] = test system: Staphylococcus aureus; assay: Antibacterial activity against methicillin-resistant Staphylococcus aureus GRE2272 assessed as inhibition of bacterial growth; assay type: functional, organism-based
[18] = test system: Escherichia coli; assay: Antibacterial activity against wild type Escherichia coli K-12 assessed as inhibition of bacterial growth at antibacterial IC50 level in presence of 10 times IC50 levels of putrescine; assay type: functional, organism-based; method in brief: as §1
[19] = test system: Escherichia coli; assay: Antibacterial activity against wild type Escherichia coli K-12 assessed as inhibition of bacterial growth at antibacterial IC50 level in presence of 10 times IC50 levels of spermine; assay type: functional, organism-based; method in brief: as §1
[20] = test system: Staphylococcus aureus; assay: Antibacterial activity against methicillin-resistant Staphylococcus aureus GRE2691 assessed as inhibition of bacterial growth; assay type: functional, organism-based
[21] = test system: Staphylococcus aureus; assay: Antibacterial activity against wild type Staphylococcus aureus assessed as inhibition of bacterial growth at antibacterial IC50 level in presence of 10 times IC50 levels of spermidine; assay type: functional, organism-based; method in brief: as §1
[22] = test system: Escherichia coli K-12; assay: Drug level in Escherichia coli K-12 at 35.5 uM by RP-HPLC method; assay type: ADME, organism-based; settings: in vivo
[23] = test system: Escherichia coli; assay: Reduction in putrescine content in Escherichia coli K-12 at 35.5 uM after 3 hrs by UV and mass spectrometry; assay type: functional; settings: K-12, 3 h
[24] = test system: Escherichia coli K-12; assay: Drug metabolism in Escherichia coli K-12 assessed as N8,N8-dibenzylspermidine formation at 35.5 uM by RP-HPLC method; assay type: ADME, organism-based; settings: escherichia coli k-12, in vivo
Method in brief: (§3)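 Washed cells homogenized in 0.6 M HClO4 and centrifuged. Supernatant checked by RP-HPLC for released N8,N8-dibenzylspermidine.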

[25] = test system: Escherichia coli; assay: Reduction in putrescine content in Escherichia coli K-12 at 35.5 uM by UV and mass spectrometry (reference value: 7.6 +/- 1.2 umol/g w.w); assay type: functional
[26] = test system: Escherichia coli; assay: Reduction in spermidine content in Escherichia coli K-12 at 9.4 uM by UV and mass spectrometry (reference value: 1.63 +/- 0.5 umol/g w.w); assay type: functional
[27] = test system: Escherichia coli K-12; assay: Drug metabolism in Escherichia coli K-12 assessed as N8,N8-dibenzylspermidine formation at 9.4 uM by RP-HPLC method; assay type: ADME, organism-based; settings: escherichia coli k-12, in vivo; method in brief: as §3
[28] = test system: Escherichia coli; assay: Reduction in spermidine content in Escherichia coli K-12 at 9.4 uM after 3 hrs by UV and mass spectrometry; assay type: functional; settings: K-12, 3 h
[29] = test system: Escherichia coli K-12; assay: Drug level in Escherichia coli K-12 at 9.4 uM by RP-HPLC method; assay type: ADME, organism-based; settings: in vivo
[30] = test system: Escherichia coli; assay: Reduction in putrescine content in Escherichia coli K-12 at 9.4 uM after 3 hrs by UV and mass spectrometry; assay type: functional; settings: K-12, 3 h
[31] = test system: Escherichia coli; assay: Reduction in protein content in Escherichia coli K-12 at 9.4 uM (reference value: 57 +/- 6.35 mg/g w.w); assay type: functional
[32] = test system: Escherichia coli; assay: Reduction in putrescine content in Escherichia coli K-12 at 9.4 uM by UV and mass spectrometry (reference value: 7.6 +/- 1.2 umol/g w.w); assay type: functional
[33] = test system: Escherichia coli; assay: Potency index, ratio of IC50 against wild type Escherichia coli K-12 to IC50 against Escherichia coli BL21(DE3) expressing delta-tolC gene; assay type: functional

| SMILES | growth inhibition (GI) [1] | growth inhibition (GI) [2] | pIC50 [4] | pIC50 [6] | pKi [7] | Km [8] [µM] | Vmax [8] [µM/min] | growth inhibition (GI) [9] | pIC50 [11] | pIC50 [12] | pIC50 [13] | Vmax/Km [14] [min⁻¹] | pIC50 [15] | pIC50 [16] | pIC50 [17] | growth inhibition (GI) [18] | growth inhibition (GI) [19] | pIC50 [20] | growth inhibition (GI) [21] | also measured |
| --- | --- | --- | --- | --- | --- | --- | --- | --- | --- | --- | --- | --- | --- | --- | --- | --- | --- | --- | --- | --- |
| O=C(CCC(=O)N[C@H](CO)[C@H](O)c1ccc([N+](=O)[O-])cc1)NCCCNCCCCN(Cc1ccccc1)Cc1ccccc1 | inactive | inactive | 4.48 | 4.45 | 6.22 | 53.5 | 4.56 | inactive | 4.37 | 4.49 | 4.43 | 0.085 | 4.86 | < 4.00 | < 4.00 | inactive | inactive | < 3.70 | inactive | inhibition at 35.5 µM [3]: 95%; Activity [5]: 21.8 mg/g; Activity [10]: 0.35 µmol/g; Drug uptake [22]: 3.96 µM; inhibition at 35.5 µM [23]: 90%; Drug metabolism [24]: metabolite_notdetected; Activity [25]: 0.46 µmol/g |
| NCCCN(CCCCN(Cc1ccccc1)Cc1ccccc1)C(=O)CCC(=O)N[C@H](CO)[C@H](O)c1ccc([N+](=O)[O-])cc1 |  |  | 5.05 | 5.03 |  |  |  |  | 4.72 | 5.03 | 5.03 |  | 5.33 | 5.05 | 5.15 |  |  | 5.00 |  | Activity [26]: 0.47 µmol/g; Drug metabolism [27]: metabolite_notdetected; inhibition at 9.4 µM [28]: 80%; Drug uptake [29]: 1.06 µM; inhibition at 9.4 µM [30]: 75%; Activity [31]: 13.1 mg/g; Activity [32]: 1.14 µmol/g |
| O=C(N[C@H](CO)[C@H](O)c1ccc([N+](=O)[O-])cc1)C(Cl)Cl [CHLORAMPHENICOL] | Active | Active | 5.70 | 5.21 | 6.06 | 59.3 | 8.23 | Active | 3.96 | 4.81 | 4.61 | 0.139 | 5.51 | 5.22 | 5.10 | Active | Active | 4.84 | Active | Ratio IC50 [33]: 3 |
